According to ChEMBL document CHEMBL1128512, “Keto/enol epoxy steroids as HIV-1 Tat inhibitors: structure-activity relationships and pharmacophore localization” (J Med Chem, 1995):

Legend:
SW480 [1] = assay: The compound was tested for inhibition of HIV-1 replication in SW480 cells using HIV tat assay; Not active at 90 mM; format: functional, cell-based, Homo sapiens
[2] = tested on: Human immunodeficiency virus 1; assay: Inhibition of HIV replication in H9 cells.; format: functional, organism-based; settings: Human immunodeficiency virus 1, H9
Outline: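 H9 cells (RPMI 1640 + 10% IFCS) infected with HIV-1 IIIB at three virus concentrations (0.5 log10 dilutions; most dilute ~5-10 infectious units/well), seeded 2×10^4 cells/well. 3-5 compound concentrations, 0.5% DMSO final, quadruplicate, 5 days at 37 °C, 5% CO2; media and compound renewed day 3. Day-5 supernatant p24 ELISA; IC50 for ≥2 viral doses, 3-5 assays, mean of n.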

[3] = Therapeutic index, measured by whole cell assay.; settings: read-out: Therapeutic index
Outline: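 Ratio of cytotoxicity IC50 to HIV replication IC50 in H9 cells; cut-off of 3 counts as positive. Toxicity: uninfected H9 at 2×10^4 cells/well, 3-5 compound concentrations in quadruplicate, 5 days at 37 °C, 5% CO2, media and compound renewed day 3, viable cells counted by trypan blue exclusion. Antiviral IC50 from HIV-1 IIIB p24 ELISA at day 5.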

SW480 [4] = assay: The compound was tested for inhibition of HIV-1 replication in SW480 cells using HIV tat assay; Not active at 32 mM; format: functional, cell-based, Homo sapiens
Outline: (§1)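 SW480 colon carcinoma cells at 70-80% confluence, calcium phosphate co-transfected with HIV-1 LTR-CAT (pBennCAT) plus pSV2tat, total DNA adjusted with salmon sperm DNA. Compound (from DMSO stock diluted 100-fold in DMEM + 10% IFCS) added 5 h post-transfection, duplicate wells, 48 h at 37 °C. CAT activity read with [14C]chloramphenicol, 2 h. Selectivity check against SV40-promoter CAT. IC50 from logit dose-response curves, 3-5 experiments, 95% confidence limits.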

SW480 [5] = assay: The compound was tested for inhibition of HIV-1 replication in SW480 cells using HIV tat assay; Not active at 37 mM; format: functional, cell-based, Homo sapiens; outline: as §1
SW480 [6] = assay: The compound was tested for inhibition of HIV-1 replication in SW480 cells using HIV tat assay; Not active at 80 mM; format: functional, cell-based, Homo sapiens
SW480 [7] = assay: The compound was tested for inhibition of HIV-1 replication in SW480 cells using HIV tat assay; Not active at 123 mM; format: functional, cell-based, Homo sapiens; outline: as §1
SW480 [8] = assay: The compound was tested for inhibition of HIV-1 replication in SW480 cells using HIV tat assay; Not active; format: functional, cell-based, Homo sapiens
SW480 [9] = assay: The compound was tested for inhibition of HIV-1 replication in SW480 cells using HIV tat assay; Not active at 100 mM; format: functional, cell-based, Homo sapiens; outline: as §1
SW480 [10] = assay: The compound was tested for inhibition of HIV-1 replication in SW480 cells using HIV tat assay; Not active at […]; format: functional, cell-based, Homo sapiens

Row | SMILES | IC50 [2] | selectivity ratio [3] | other results
1 | C[C@]12CC(C(N)=O)C(=O)C=C1CCC1C2CC[C@@]2(C)C1CC[C@@H]2O (some centres not stated) | – | – | IC50 (SW480 [1]): Not Active
2 | C[C@@]12CCCC[C@]13O[C@@H]3C(=O)C(C#N)C2 (some centres not stated) | 11000 nM | 3 | –
3 | COC(=O)C1C[C@]2(C)[C@H]3CC[C@]4(C)[C@@H](OC(C)=O)CC[C@H]4[C@@H]3CC[C@]23O[C@@H]3C1=O (some centres not stated) | 1400 nM | 3.1 | –
4 | C[C@]12CC[C@H]3[C@@H](CC[C@@]45O[C@@H]4C(=O)C(S(=O)(=O)c4ccccc4)C[C@]35C)[C@@H]1CC[C@@H]2O (some centres not stated) | 1600 nM | 2.6 | –
5 | CC1(C)C=CC(=O)C(C(=O)Nc2c(Cl)cccc2Cl)C1 (configuration not stated) | – | – | IC50 (SW480 [4]): Not Active
6 | COc1ccc(NC(=O)C2CC(C)(C)C3OC3C2=O)cc1 (configuration not stated) | 5200 nM | 1.2 | –
7 | COc1ccc(NC(=O)C2CC(C)(C)C=CC2=O)cc1 (configuration not stated) | – | – | IC50 (SW480 [5]): Not Active
8 | CC(=O)O[C@H]1CC[C@H]2[C@@H]3CC[C@@]45O[C@@H]4[C@@H](O)[C@@H](C(N)=O)C[C@]5(C)[C@H]3CC[C@]12C | – | – | IC50 (SW480 [6]): Not Active
9 | C[C@@]12CCCC[C@]13O[C@@H]3C(=O)C(C(N)=O)C2 (some centres not stated) | 6400 nM | 4.1 | –
10 | CC1(C)C=CC(=O)C(C(=O)Nc2ccccc2)C1 (configuration not stated) | – | – | IC50 (SW480 [7]): Not Active
11 | C[C@]12CC[C@H]3[C@@H](CC[C@@]45O[C@@H]4C(=O)C(C(N)=O)C[C@]35C)[C@@H]1CC[C@@H]2O (some centres not stated) | 1200 nM | 6.5 | –
12 | C[C@]12CC[C@H]3[C@@H](CCC4CC(=O)C(C(N)=O)C[C@@]43C)[C@@H]1CC[C@@H]2O (some centres not stated) | – | – | IC50 (SW480 [1]): Not Active
13 | CC1(C)CC(C(=O)Nc2c(Cl)cccc2Cl)C(=O)C2OC21 (configuration not stated) | 2700 nM | 2.3 | –
14 | C[C@@]12CCCC[C@]13O[C@@H]3C(=O)C(C(=O)Nc1ccccc1)C2 (some centres not stated) | 2100 nM | 3.8 | –
15 | CC(=O)O[C@H]1CCC2C3CCC4=CC(=O)C(C(N)=O)C[C@]4(C)C3CC[C@@]21C (some centres not stated) | – | – | IC50 (SW480 [6]): Not Active
16 | C[C@]12CCCC[C@@]13O[C@H]3C(=O)C(C#N)C2 (some centres not stated) | 25900 nM | 3.8 | –
17 | CC(=O)O[C@H]1CC[C@H]2[C@@H]3CC[C@@]45O[C@@H]4[C@H](O)[C@H](C(N)=O)C[C@]5(C)[C@H]3CC[C@]12C | – | – | IC50 (SW480 [6]): Not Active

Row | SMILES | IC50 [2] | selectivity ratio [3] | other results
18 | C[C@]12CCCC[C@@]13O[C@H]3C(=O)C(C(N)=O)C2 (some centres not stated) | 10300 nM | 2.6 | –
19 | C[C@@]12CCCC[C@@]1(O)[C@@H](Cl)C(=O)C(C(=O)Nc1ccccc1)C2 (some centres not stated) | 3300 nM | 1.9 | –
20 | CC(=O)O[C@H]1CC[C@H]2[C@@H]3CC[C@@]45O[C@@H]4C(=O)C(C(N)=O)C[C@]5(C)[C@H]3CC[C@]12C (some centres not stated) | 2400 nM | 1.6 | –
21 | CC1(C)CC(C(=O)Nc2ccccc2)C(=O)C2OC21 (configuration not stated) | 4300 nM | 1.4 | –
22 | C[C@@]12CCCC[C@@]1(O)[C@@H](Cl)C(=O)C(C(N)=O)C2 (some centres not stated) | 9300 nM | 2 | –
23 | COc1ccc(NC(=O)C2C[C@]3(C)CCCC[C@@]3(O)[C@@H](Cl)C2=O)cc1 (some centres not stated) | 3300 nM | 4.2 | –
24 | C[C@]12CC[C@H]3[C@@H](CC[C@@]45O[C@@H]4[C@H](O)[C@H](C(N)=O)C[C@]35C)[C@@H]1CC[C@@H]2O | – | – | IC50 (SW480 [8]): Not Active
25 | CC(=O)O[C@H]1CC[C@H]2[C@@H]3CC[C@@]45O[C@@H]4C(=O)C(S(C)(=O)=O)C[C@]5(C)[C@H]3CC[C@]12C (some centres not stated) | 300 nM | 4.3 | –
26 | C[C@@]12CCCCC1=CC(=O)C(C(=O)Nc1ccccc1)C2 (some centres not stated) | – | – | IC50 (SW480 [9]): Not Active
27 | COc1ccc(NC(=O)C2C[C@]3(C)CCCCC3CC2=O)cc1 (some centres not stated) | – | – | IC50 (SW480 [9]): Not Active
28 | C[C@]12CCC3C(CC[C@@]45O[C@@H]4C(=O)C(S(C)(=O)=O)C[C@]35C)C1CC[C@@H]2O (some centres not stated) | 1400 nM | 3.9 | –
29 | COC(=O)C1C[C@]2(C)[C@H]3CC[C@]4(C)[C@@H](O)CC[C@H]4[C@@H]3CC[C@]23O[C@@H]3C1=O (some centres not stated) | 2400 nM | 4.5 | –
30 | O=C1CN=C(c2ccc[nH]2)c2cc(Cl)ccc2N1 | 600 nM | – | –
31 | COc1ccc(NC(=O)C2C[C@]3(C)CCCC[C@]34O[C@@H]4C2=O)cc1 (some centres not stated) | 8500 nM | 1.3 | –
32 | CC(=O)O[C@H]1CC[C@H]2[C@@H]3CCC4CC(=O)C(C(N)=O)C[C@]4(C)[C@H]3CC[C@]12C (some centres not stated) | – | – | IC50 (SW480 [6]): Not Active
33 | C[C@]12CC[C@H]3[C@@H](CC[C@]45O[C@H]4C(=O)CC[C@]35C)[C@@H]1CC[C@@H]2O | – | – | IC50 (SW480 [10]): Not Active
